# The source made the active and inactive calls. No cut-off for these calls is given here.
# What was measured:
# [1] = biological target: T1, Oxysterols receptor LXR-beta (Homo sapiens) (UniProt P55055); test: Transactivation of human LXR-beta at 10 to 50 uM after 22 hrs by cell based luciferase reporter gene assay
# T1 sequence (whole entry): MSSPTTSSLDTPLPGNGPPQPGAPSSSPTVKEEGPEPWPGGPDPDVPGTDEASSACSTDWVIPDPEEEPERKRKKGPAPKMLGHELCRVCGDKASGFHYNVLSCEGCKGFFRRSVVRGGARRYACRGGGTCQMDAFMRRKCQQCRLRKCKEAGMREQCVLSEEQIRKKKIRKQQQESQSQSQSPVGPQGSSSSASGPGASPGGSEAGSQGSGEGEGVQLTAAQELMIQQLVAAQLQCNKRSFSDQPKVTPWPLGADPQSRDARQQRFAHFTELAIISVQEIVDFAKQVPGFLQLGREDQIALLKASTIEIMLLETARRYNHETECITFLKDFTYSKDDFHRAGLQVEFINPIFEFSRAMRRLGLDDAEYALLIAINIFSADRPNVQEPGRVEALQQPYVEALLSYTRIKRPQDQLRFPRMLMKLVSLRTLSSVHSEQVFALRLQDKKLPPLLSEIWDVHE
# How it was run: (§1)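 Commercial LXRα or LXRβ luciferase reporter cells (nonhuman mammalian) kept in medium or given T0901317 0.01–10 μM, alone or with luteolin 10, 25 or 50 μM, for 22 h. Luminescence read per kit instructions, 500 ms read time. RLU plotted against log T0901317 concentration.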
# [2] = biological target: T2, Oxysterols receptor LXR-alpha (Homo sapiens) (UniProt Q13133); test: Inhibition of T0901317-induced human LXR-alpha transcriptional activity at 10 uM after 22 hrs by cell based luciferase reporter gene assay; how it was run: as §1
# T2 sequence (whole entry): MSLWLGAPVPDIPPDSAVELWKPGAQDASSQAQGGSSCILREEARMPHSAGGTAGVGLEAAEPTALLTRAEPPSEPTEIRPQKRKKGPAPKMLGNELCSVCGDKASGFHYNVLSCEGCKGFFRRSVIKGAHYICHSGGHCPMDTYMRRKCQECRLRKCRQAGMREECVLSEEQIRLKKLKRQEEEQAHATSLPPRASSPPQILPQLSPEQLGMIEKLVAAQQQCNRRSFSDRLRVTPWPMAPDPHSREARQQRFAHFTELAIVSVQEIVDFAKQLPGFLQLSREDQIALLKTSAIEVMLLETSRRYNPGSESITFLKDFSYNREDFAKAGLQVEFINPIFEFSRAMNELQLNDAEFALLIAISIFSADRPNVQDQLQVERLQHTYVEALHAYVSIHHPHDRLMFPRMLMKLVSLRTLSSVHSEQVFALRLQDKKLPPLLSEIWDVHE
# [3] = biological target: T1, Oxysterols receptor LXR-beta (Homo sapiens); test: Inhibition of T0901317-induced human LXR-beta transcriptional activity after 22 hrs by cell based luciferase reporter gene assay; how it was run: as §1
# [4] = biological target: T3, Oxysterols receptor LXR-alpha/beta (Mus musculus, UniProt Q9Z0Y9+Q60644); test: Transactivation of LXR-alpha/beta in mouse RAW264.7 cells assessed as upregulation of ABCA1 mRNA expression at 10 to 50 uM after 3 hrs by RT-PCR method; type: cell-based; conditions: raw264.7, 3 h
# T3 sequence (Q9Z0Y9 whole entry): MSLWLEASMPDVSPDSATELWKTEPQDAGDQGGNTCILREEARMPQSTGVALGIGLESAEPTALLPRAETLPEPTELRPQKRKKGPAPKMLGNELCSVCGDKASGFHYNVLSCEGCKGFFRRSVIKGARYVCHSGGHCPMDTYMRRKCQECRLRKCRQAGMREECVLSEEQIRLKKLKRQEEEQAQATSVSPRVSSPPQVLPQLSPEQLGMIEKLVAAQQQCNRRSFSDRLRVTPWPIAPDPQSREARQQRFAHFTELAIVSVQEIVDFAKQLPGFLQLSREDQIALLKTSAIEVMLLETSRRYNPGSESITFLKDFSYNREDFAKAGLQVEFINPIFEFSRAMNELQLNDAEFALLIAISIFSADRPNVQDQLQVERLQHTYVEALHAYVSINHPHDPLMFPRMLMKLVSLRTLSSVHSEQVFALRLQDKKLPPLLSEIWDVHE
# T3 sequence (Q60644 whole entry): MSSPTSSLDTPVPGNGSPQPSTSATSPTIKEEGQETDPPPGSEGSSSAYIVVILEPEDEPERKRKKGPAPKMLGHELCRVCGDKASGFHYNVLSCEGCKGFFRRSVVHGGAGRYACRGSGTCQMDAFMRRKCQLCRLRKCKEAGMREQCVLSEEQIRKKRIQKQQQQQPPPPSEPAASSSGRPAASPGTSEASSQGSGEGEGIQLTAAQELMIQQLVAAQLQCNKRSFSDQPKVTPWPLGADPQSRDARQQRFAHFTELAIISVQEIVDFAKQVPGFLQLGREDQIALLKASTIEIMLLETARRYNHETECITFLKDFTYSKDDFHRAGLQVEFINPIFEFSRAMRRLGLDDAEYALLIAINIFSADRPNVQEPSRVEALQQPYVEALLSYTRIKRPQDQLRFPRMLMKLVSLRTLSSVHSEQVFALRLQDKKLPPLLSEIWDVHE
# How it was run: (§2)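 RAW 264.7 macrophages pretreated 1 h with T0901317 (0.01–10 μM, or 1 μM), or left in medium, then luteolin 10, 25 or 50 μM for 3 h. ABCA1 mRNA by SYBR-Green real-time RT-PCR, normalised to HPRT1. Pfaffl fold change versus medium control or the T0901317-treated sample. Three independent experiments in duplicate, mean ± SEM. One-way ANOVA with Dunnett's test.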
# [5] = biological target: T1, Oxysterols receptor LXR-beta (Homo sapiens); test: Inhibition of T0901317-induced human LXR-beta transcriptional activity at 10 uM after 22 hrs by cell based luciferase reporter gene assay; how it was run: as §1
# [6] = biological target: T2, Oxysterols receptor LXR-alpha (Homo sapiens); test: Transactivation of human LXR-alpha at 10 to 50 uM after 22 hrs by cell based luciferase reporter gene assay; how it was run: as §1
# [7] = biological target: T2, Oxysterols receptor LXR-alpha (Homo sapiens); test: Inhibition of T0901317-induced human LXR-alpha transcriptional activity after 22 hrs by cell based luciferase reporter gene assay; how it was run: as §1
# Liver X receptor = biological target: T4, Liver X receptor (Homo sapiens, UniProt Q13133+P55055); test: Transactivation of LXR-alpha/beta in human HepG2 cells assessed as upregulation of SREBP-1c mRNA expression at 10 to 50 uM after 12 hrs by RT-PCR method; type: cell-based; conditions: hepg2, 12 h
# T4 sequence (Q13133 whole entry): T2 sequence (whole entry)
# T4 sequence (P55055 whole entry): T1 sequence (whole entry)
# How it was run: (§3)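 HepG2 cells in low-glucose DMEM with 10% FBS, 37 °C, 5% CO2. Pretreated 1 h with T0901317 (0.01–10 μM, or 0.05 or 1 μM), or left in medium, then given luteolin 10, 25 or 50 μM for 12 h. Trizol RNA, SYBR-Green real-time RT-PCR for SREBP-1c, normalised to HPRT1. Pfaffl fold change versus medium control. Two independent experiments in duplicate, mean ± SEM.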
# Mus musculus [8] = test: Antihyperlipidemic activity in ethanol-induced steatosis C57BL/6 mouse model assessed as inhibition of serum triacylglycerol level at 50 mg/kg, po administered daily through oral gavage for 2 weeks by colorimetric method relative to control; type: functional; conditions: C57BL/6, po, 336 h
# [9] = biological target: T5, Liver X receptor (Homo sapiens) (UniProt Q13133+P55055); test: Inhibition of T0901317-induced LXR-alpha/beta transactivation in human HepG2 cells assessed as reduction in SREBP-1c mRNA expression at 50 uM after 12 hrs by RT-PCR method; type: cell-based; how it was run: as §3
# HepG2 [10] = test: Inhibition of T0901317-induced lipid accumulation in human HepG2 cells at 50 uM preincubated for 1 hr followed by T0901317 addition measured after 24 hrs by Oil Red-O dye based microscopic analysis; type: functional, cell-based
# How it was run: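 HepG2 cells preincubated 1 h with luteolin 25 or 50 μM, then T0901317 5 μM added for 24 h. Fixed in 4% paraformaldehyde for 20 min at room temperature. Stained with Oil Red-O (0.6% stock diluted 6:4 with water) for 45 min at room temperature, washed, then imaged by microscopy; absorbance recorded.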
# HepG2 [11] = test: Cytotoxicity against human HepG2 cells assessed as reduction in cell viability at 10 to 50 uM after 12 hrs by MTT assay; type: cell-based; conditions: hepg2, 12 h
# How it was run: (§4)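 Cells treated as in the RT-PCR assays (T0901317 pretreatment 1 h, then luteolin 10, 25 or 50 μM; 12 h for HepG2, 3 h for RAW 264.7). MTT added at 37 °C for 60 min (HepG2) or 15 min (RAW 264.7). Formazan dissolved in acidic 2-propanol and read at 570 nm, reference 620 nm.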
# [12] = biological target: T5, Liver X receptor (Homo sapiens); test: Inhibition of T0901317-induced LXR-alpha/beta transactivation in human HepG2 cells assessed as reduction in SREBP-1c mRNA expression at 10 to 25 uM after 12 hrs by RT-PCR method; type: cell-based; how it was run: as §3
# [13] = biological target: T6, Oxysterols receptor LXR-alpha/beta (Mus musculus) (UniProt Q9Z0Y9+Q60644); test: Inhibition of T0901317-induced LXR-alpha/beta transactivation in mouse RAW264.7 cells assessed as reduction in ABCA1 mRNA expression at 10 uM after 3 hrs by RT-PCR method; type: cell-based; how it was run: as §2
# [14] = biological target: T6, Oxysterols receptor LXR-alpha/beta (Mus musculus); test: Inhibition of T0901317-induced LXR-alpha/beta transactivation in mouse RAW264.7 cells assessed as reduction in ABCA1 mRNA expression at 25 uM after 3 hrs by RT-PCR method relative to control; type: cell-based; how it was run: as §2
# [15] = biological target: T6, Oxysterols receptor LXR-alpha/beta (Mus musculus); test: Inhibition of T0901317-induced LXR-alpha/beta transactivation in mouse RAW264.7 cells assessed as reduction in ABCA1 mRNA expression after 3 hrs by RT-PCR method; type: cell-based; how it was run: as §2
# [16] = biological target: T6, Oxysterols receptor LXR-alpha/beta (Mus musculus); test: Inhibition of T0901317-induced LXR-alpha/beta transactivation in mouse RAW264.7 cells assessed as reduction in ABCA1 mRNA expression at 50 uM after 3 hrs by RT-PCR method relative to control; type: cell-based; how it was run: as §2
# RAW264.7 = test: Cytotoxicity against mouse RAW264.7 cells assessed as reduction in cell viability at 10 to 50 uM after 3 hrs by MTT assay; type: cell-based; conditions: raw264.7, 3 h; how it was run: as §4
# Mus musculus [17] = test: Antihyperlipidemic activity in ethanol-induced steatosis C57BL/6 mouse model assessed as inhibition of serum LDL cholesterol level at 50 mg/kg, po administered daily through oral gavage for 2 weeks by colorimetric method relative to control; type: functional; conditions: C57BL/6, po, 336 h
smiles,measurement,setting,value
O=c1cc(-c2ccc(O)c(O)c2)oc2cc(O)cc(O)c12 [LUTEOLIN],Activity,[1],inactive
same,inhibition,[2],inactive
same,inhibition,[3],Dose-dependent effect
same,Activity,[4],Not Active
same,inhibition,[5],inactive
same,Activity,[6],inactive
same,inhibition,[7],Dose-dependent effect
same,Activity,Liver X receptor,Not Active
same,inhibition in vivo at 50 mg/kg,Mus musculus [8],22%
same,inhibition,[9],Active
same,inhibition,HepG2 [10],Active
same,Activity,HepG2 [11],Non-Toxic
same,inhibition,[12],inactive
same,inhibition,[13],inactive
same,inhibition,[14],41%
same,inhibition,[15],Dose-dependent effect
same,inhibition,[16],64%
same,Activity,RAW264.7,Non-Toxic
same,inhibition in vivo at 50 mg/kg,Mus musculus [17],52%

# — ChEMBL document CHEMBL4428033, “The Flavone Luteolin Inhibits Liver X Receptor Activation” (J Nat Prod, 2016)
